DAX1 inh-1: inhibits human nuclear receptor DAX1; HEK293 Gal4-DAX1 luciferase reporter, luminescence; inhibition, % at 6.75 µM; 340,000 compounds, 0.99% hits; AID 504766;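 active means inhibition above the mean over all tested compounds plus 3 SD, cut at about 4.2% in these data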;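 further: 0% = DAX1-transfected cells with DMSO and 100% = empty-vector control cells with DMSO; inhibition shows as a rise in luminescence from relieved DAX1 repression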
DAX1 inh-2: blocks DAX1 repression of SF-1 activated StAR promoter; HEK293T StAR-luciferase reporter, SF-1/DAX-1 repression relief; inhibition, % at 6.8 µM; 370,000 compounds, 1.1% hits; AID 652010;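 active means inhibition above the mean over all tested compounds plus 3 SD, cut at about 3.6% in these data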;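 further: 0% = DAX-1 cells with DMSO and 100% = cells lacking DAX-1 with DMSO; higher inhibition means more luminescence from relief of DAX-1 repression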
SMARCA2 activ: increases SMARCA2 function in MMTV reporter cells; 370,000 compounds, 1% hits; activation, % at 9.1 µM; MG213 cells, MMTV-luciferase reporter, dexamethasone, overnight; in the data active means activation above about 7.8%;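 further: 0% = vehicle wells and 100% = reference activator wells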
NR2E3 ag-1: human photoreceptor-specific nuclear receptor agonism. 360,000 compounds, 0.35% hits. CHO-S Gal4-NCOR/VP16-NR2E3 two-hybrid, luciferase. Q9Y5X4. inhibition of corepressor binding, % at 3.98 µM;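 active means inhibition above the mean of all tested compounds plus 3 SD, cut at about 70% in these data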;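 further: 0% = DMSO with NR2E3 transfected cells and 100% = cells lacking NR2E3 construct; higher means lower luciferase signal from less NR2E3 corepressor binding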
Target sequence (Q9Y5X4 whole entry, looked up, the tested form may be a part): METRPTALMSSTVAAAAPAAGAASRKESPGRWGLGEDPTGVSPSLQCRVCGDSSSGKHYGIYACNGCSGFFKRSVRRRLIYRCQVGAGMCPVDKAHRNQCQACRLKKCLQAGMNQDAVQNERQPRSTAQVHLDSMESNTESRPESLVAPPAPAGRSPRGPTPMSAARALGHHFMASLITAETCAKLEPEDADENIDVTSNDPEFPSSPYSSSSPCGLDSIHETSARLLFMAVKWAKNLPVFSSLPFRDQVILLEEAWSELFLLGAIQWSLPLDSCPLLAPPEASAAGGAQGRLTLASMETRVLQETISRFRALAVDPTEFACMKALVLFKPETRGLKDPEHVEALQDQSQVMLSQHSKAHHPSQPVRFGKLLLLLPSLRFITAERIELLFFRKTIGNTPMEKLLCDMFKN
JMJD2C inh: inhibitors of human GASC-1 (JMJD2C) demethylase; Q9H3R0; GST-JMJD2C(1-420) H3K9me3 demethylation, DELFIA europium; inhibition, % at 2.35 µM; 330,000 compounds, 0.069% hits; AID 2099;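 active means more than half of a compound's replicate wells show inhibition beyond 50%, single wells judged on their own value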;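 further: signal counts dimethyl H3K9 product captured on neutravidin plate; 0% = median of DMSO wells and 100% = 0.3 times that DMSO median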
NR2E3 ag-2: agonists of human nuclear receptor NR2E3 | 320,000 compounds, 0.12% hits | inhibition of corepressor binding, % at 4.78 µM | GST-NR2E3/biotin-RetCOR TR-FRET, 1536-well | AID 2300 | Q9Y5X4;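 active means percent inhibition above the cutoff of mean plus 3 SD of all tested compounds, set per screening campaign, cut at about 20% in these data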;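 further: 0% = DMSO wells and 100% = biotin wells as full block of FRET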
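system = GST-tagged NR2E3 plus biotinylated RetCOR corepressor | input = 1.35 nM GST-NR2E3 | also added = 7 nM biotin-RetCOR | schedule = 5 h incubation at 4 °C | measured by = TR-FRET with europium anti-GST and streptavidin-D2, 340 nm excitation | read-out = percent loss of FRET ratio relative to control wells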
SMARCA2 act conf: confirmation of SMARCA2 (BRM) function activators; 3,500 compounds, 30% hits; shares compounds with SMARCA2 activ; AID 652260; activation, % at 9.1 µM; MG213 cells, MMTV-luciferase with dexamethasone, luminescence, overnight; MG213 cells expressing E1A, Rb sequestered; DMSO wells 0%, reference activator 100%;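 active means activation above its plate's cutoff, the mean activation of tested wells plus 3 SD, cut at about 7.9% in these data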
VP16 Luc act: activates GAL4-VP16 luciferase, flagging SMARCA2 activator hits; shares compounds with SMARCA2 activ; HEK293 GAL4-VP16 pG5luc reporter, luciferase luminescence; scaled: DMSO wells 0%, SAHA wells 100%; activation, % at 9.1 µM; 3,500 compounds, 41% hits;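 active means activation above the solvent-only control well mean plus 3 SD, averaged across control plates, cut at about 5.2% in these data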
The depositor's hits bear a star; . = no result shown. In the library only some 3.2% were active in any assay of this set; here they are far more common.

SMILES	DAX1 inh-1	DAX1 inh-2	SMARCA2 activ	NR2E3 ag-1	JMJD2C inh	NR2E3 ag-2	SMARCA2 act conf	VP16 Luc act
Cc1cc(/C(N)=N/OC(=O)c2cccc(Cl)c2)no1	.	1	13*	-79	-3	-1	4	1
Cc1ccc(NC(=O)c2cnccn2)cc1	4	3	3	-82	-4	-3	.	.
CC1Cc2ccccc2N1S(=O)(=O)c1cccc(C(=O)c2nccn2C)c1 (stereo not drawn)	-1	0	8.6*	10	-4	4	-2	-2
COc1ccc(CN(C)CC#Cc2ccccc2)c(OC)c1	.	-2	-4	.	.	.	.	.
Cc1cnc(C(=O)Nc2nnc(C)s2)cn1	0	0	0	-2	3	2	.	.
Nc1ccccc1-c1ccccc1N	0	0	0	2	-5	-1	.	.
COc1ccccc1N=c1sc2ccccc2n1C	0	0	-1	-14	-5	1	.	.
c1ccc(OCc2nc3ccccc3[nH]2)cc1	3	2	8	-107	1	0	.	.
COC(=O)c1ccc(-c2nc(-c3ccc(Br)o3)no2)cc1	1	2	-1	-30	7	0	.	.
CN1CCN(c2ccc(NC(=O)c3sc4ccccc4c3Cl)cc2)CC1	3	1	8.4*	-84	-10	3	1	3
Cc1nc(NC(=O)c2ccc3c(c2)OCO3)ccc1Br	4.3*	3	8.6*	-144	6	5	6	14*
COc1cc(CNc2cccc(F)c2)cc(Br)c1O	0	0	9.2*	14	-4	2	5	2
CCOC(=O)[C@]12CCCCC/C=C\1N(Cc1ccc(OC)cc1)C(=O)[C@H]2CC(=O)N1CCN(C(=O)c2ccco2)CC1	.	-1	-4	.	.	.	.	.
Cc1cc(C)cc(NC(=O)OC2CCC23CCCCC3)c1 (stereo not drawn)	.	-1	-3	.	.	.	.	.
COc1ccc2c(c1OC)C(=O)OC2Nc1nc(-c2cc3cc(Br)ccc3oc2=O)cs1 (stereo not drawn)	4.8*	2	9.2*	-129	33	0	12*	7.9*
COC(=O)c1sccc1NC(=O)c1ccc(OC)cc1	2	0	17*	-100	0	2	5	0
O=C(NCc1c(F)cccc1F)C1C2C=CC3(CN(Cc4ccccc4)C(=O)C13)O2 (stereo not drawn)	.	0	-5	.	.	.	.	.
O=C(Nc1nc2ccccc2n1CCN1CCCC1)c1ccc(Cl)cc1	1	1	9.1*	-93	1	2	18*	13*
CC1(C)Cc2c(sc(NC(=O)c3ccc4ncsc4c3)c2C(N)=O)C(C)(C)N1	1	1	8.5*	-99	-19	2	13*	8.0*
Fc1ccc(NCc2cn3ccccc3n2)cc1	0	2	9.7*	-62	-14	-3	7	6.3*
O=C1N2CCc3ccccc3C2CS(=O)(=O)N1Cc1ccc(F)cc1 (stereo not drawn)	.	-1	-1	.	.	.	.	.
O=C(Nc1cccc(O)c1)c1c(O)c2ccccc2[nH]c1=O	5.0*	2	10*	-154	1	2	7	9.3*
COc1ccccc1C(=O)OCCc1ccccc1	4	3	11*	-78	.	.	7	6.5*
Cc1ccc([N+](=O)[O-])cc1S(=O)(=O)Nc1cccc(S(=O)(=O)Nc2ccccc2C(=O)O)c1	1	1	-2	-5	-2	.	.	.
CCOc1cc(CNc2ccc(N3CCN(C(C)=O)CC3)cc2)cc(Br)c1OC	-2	-1	8.6*	-7	19	2	2	0
CCn1c(C)nc2cc(C(=O)NNS(=O)(=O)c3c(C)c(C)cc(C)c3C)ccc21	1	0	12*	5	6	-2	-1	0
